This is a sample that favours compounds with a hit; in the whole collection about 0.64% have one here.
PMI act satM6P – activators of human phosphomannose isomerase at near-saturating mannose 6-phosphate; P34949; coupled PMI enzyme assay, resazurin fluorescence, 20 min; hits give high values; 1 = untreated enzyme, 0 = substrate-free blank; activation factor at 20 µM; hit rate 0.34% among 190,000;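 active = activation factor of 2 or more at 20 µM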
Target sequence (P34949 whole entry, looked up): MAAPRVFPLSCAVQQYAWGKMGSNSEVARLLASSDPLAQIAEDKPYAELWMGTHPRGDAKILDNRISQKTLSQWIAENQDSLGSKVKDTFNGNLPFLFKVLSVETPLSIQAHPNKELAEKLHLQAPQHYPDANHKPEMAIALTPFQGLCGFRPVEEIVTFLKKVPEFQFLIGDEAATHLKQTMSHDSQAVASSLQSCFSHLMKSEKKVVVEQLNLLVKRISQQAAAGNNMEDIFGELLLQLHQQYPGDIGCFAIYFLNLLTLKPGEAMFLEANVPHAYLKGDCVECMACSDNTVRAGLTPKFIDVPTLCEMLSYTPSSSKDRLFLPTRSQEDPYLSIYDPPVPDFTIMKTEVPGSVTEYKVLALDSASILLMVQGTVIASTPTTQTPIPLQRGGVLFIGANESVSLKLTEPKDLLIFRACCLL
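Material: human phosphomannose isomerase with PGI, G6PDH, diaphorase coupling enzymes / Reagent: Man-6-P substrate 1.0 mM / Dosing: single compound dose of 20 µM, 1% DMSO final / Incubation: enzyme reaction with compound 20 min at room temperature / Signal: resorufin fluorescence (Ex 544/Em 590 nm) from resazurin via diaphorase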
TNAP inh no acc – inhibitors of human TNAP without phosphate acceptor; purified TNAP, CDP-star luminescence, 30 min; inhibition, % at 20 µM; P05186; hit rate 0.26% among 200,000;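 active = tissue-nonspecific alkaline phosphatase inhibition above about 50% at 20 µM in the single-dose screen, limit read from the data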;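 note: 0% = DMSO negative control and 100% = EDTA positive control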
PMI act – increases human mannose-6-phosphate isomerase activity; P34949; purified human PMI, coupled resazurin fluorescence, 20 min; hits give high values; 1 = vehicle control, 0 substrate-free wells; activation factor at 20 µM; hit rate 0.005% among 190,000; AID 1214;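 active = activation factor of 2 or more at 20 µM, relative to plate controls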
TNAP act hi DEA – activators of human TNAP at high phosphate acceptor concentration. P05186. 200,000 tested, under 10 active. purified TNAP, CDP-star luminescence, 1 M DEA, 30 min; hits give high values; 0 = EDTA background, 1 = DMSO-only activity. activation factor at 20 µM. AID 1136;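 active = activation factor at least 2 at 20 µM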
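Test system – human TNAP · Doses – 20 µM single point · Incubation – 30 min, room temperature · Signal – luminescent substrate turnover signal · Read-out basis – activation factor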
TNAP inh hiacc – TNAP (human) inhibition, high acceptor; P05186; purified TNAP, CDP-star luminescence, 1 M DEA; inhibition, % at 20 µM; hit rate 0.03% among 200,000;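 active = over 50% inhibition of tissue-nonspecific alkaline phosphatase at 20 µM in the single-dose screen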;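 note: plate controls were DMSO wells for no effect and EDTA-quenched wells as full inhibition for full effect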
* hit, by the source's call; · = no result shown.

SMILES | PMI act satM6P | TNAP inh no acc | PMI act | TNAP act hi DEA | TNAP inh hiacc
ON1C(c2ccc(Cl)cc2Cl)N(O)[C@H]2CCCC[C@H]21 (some centres not stated) | 1.1 | 4 | 1.3 | 1.1 | -5
CSCCC(=O)Nc1nc(-c2ccccn2)cs1 | 2.2* | -40 | 1.7 | 1 | 0
C=CCN(C(=O)CSc1nc2c(sc3ccccc32)c(=O)n1CCN(CC)CC)c1ccccc1 | 0.9 | -10 | 0.8 | 1.1 | -5
Cc1ccc(NC(=O)COC(=O)C2CSC3(C)CCC(=O)N23)cc1S(=O)(=O)N1CCOCC1 (configuration not stated) | 0.9 | -2 | 1 | 1 | 0
CCOC(=O)/C(=N/Nc1ccccc1)N1CCCc2ccccc21 | 2.4* | -21 | 1.5 | 1 | -3
CCOC(=O)C1C(=O)Nc2nc3ccccc3n2C1C(C)C (configuration not stated) | 1 | 92* | 0.9 | 1 | 0
CCOc1ccc(C2CC(c3c(O)c4ccccc4oc3=O)=NN2c2ccccc2)cc1OC (configuration not stated) | 2.6* | -23 | 1.6 | 1 | 4
CCCCN(C)C(=O)c1nc2ccccn2c1CN1CCN(C/C=C/c2ccccc2)CC1 | 1 | -8 | 0.9 | 1.1 | -6
O=C(c1cc(-c2ccccc2)n[nH]1)N1CCc2c([nH]c3ccccc23)C1c1ccccn1 (configuration not stated) | 0.8 | 62* | 0.8 | 1 | -3
COC(=O)c1ccccc1NC(=O)CSc1n[nH]c(-c2cccnc2)n1 | 1.1 | 69* | 1 | 0.7 | 32
C(=N\Nc1ccccn1)/c1ccc(N2CCOCC2)cc1 | 0.8 | 2 | 0.9 | 1 | 2
O=[N+]([O-])c1cccnc1N1CCC(c2cc(-c3ccc(Cl)cc3)n[nH]2)CC1 | 0.9 | 50* | 0.9 | 1 | 3
COc1ccc(C(=O)N(C(C)C)C(C)C)c(OC)c1 | 1 | -4 | 1 | 1 | 1
Oc1ccc(/C=N/NC(=S)Nc2cccnc2)cc1O | 0.9 | 78* | 0.6 | 0.8 | 20
O=C(N/N=C\c1cccnc1)c1cc(-c2ccc(Cl)s2)[nH]n1 | 1 | 84* | 1 | 0.8 | 22
Cc1cccc(N/N=C/c2ccccc2O)c1 | 2.8* | 9 | 1.7 | 1.1 | -6
CCOc1ccc(-c2cc(C)n3nc(C(N)=O)cc3n2)cc1 | 1.2 | 7 | 1.1 | 1 | 1
CCCC(=O)n1nc(-c2ccccc2)nc1SC | 0.9 | 49 | 1 | 1 | -4
COc1cccc2c(SCC(=O)N/N=C/c3ccccc3)cc(C)nc12 | 0.9 | -10 | 0.9 | 1 | -3
Cc1ccc(S(=O)(=O)N/N=C\c2ccc([N+](=O)[O-])o2)cc1 | 2.1* | 19 | 1.5 | 1 | -2
C/C(N)=C(/C#N)C(=O)CSc1n[nH]c(-c2cccs2)n1 | 1 | 62* | 1.1 | 1 | -4
CCOC(=O)c1cnc2c(OC)cccc2c1Nc1ccc2c(c1)OCCO2 | 0.8 | -9 | 0.9 | 1 | 1
c1ccc(Cn2nnnc2C(c2ccccc2)N2CCN(c3nc4ccccc4s3)CC2)cc1 (configuration not stated) | 0.9 | -13 | 0.9 | 1.1 | -8
Clc1cccc(N/N=C/c2ccc(N3CCOCC3)cc2)c1 | 2.3* | -9 | 1.4 | 1 | -4
CCN(CC)C(=O)c1ccc2nc3ccccc3nc2c1 | 2.2* | -7 | 1.6 | 1 | 0
SMILES | PMI act satM6P | TNAP inh no acc | PMI act | TNAP act hi DEA | TNAP inh hiacc
Cn1c(O)c(/C=N/Nc2ccccc2)c(=O)n(C)c1=O | 2.6* | -11 | 1.7 | 1 | 1
CC(C)CN1C(=O)c2ccccc2C1(O)Cc1ccccc1 (configuration not stated) | 2* | -5 | 1.6 | 1 | -2
COc1cc(/C=C/C(=O)c2ccc(C)c([N+](=O)[O-])c2)cc(OC)c1O | 0.8 | 50 | 0.8 | 0.4 | 59*
CC(C)c1ccc(C(=O)CSc2n[nH]c(-c3ccncc3)n2)cc1 | 1 | 3 | 0.9 | 1 | -5
Cc1nc2nc(-c3ccccc3)cn2nc1C | 1.5 | -22 | 1.3 | 1.1 | -6
CC(C)(C)N1NC2(CCCCC2)NC1=S | 2.1* | 4 | 1.5 | 1 | -2
Cc1ccc(N2NC(C)(c3cccs3)NC2=S)cc1 (configuration not stated) | 2.7* | 8 | 1.6 | 1 | 0
Nc1c(C(=O)O)sc2nc(-c3ccccc3)c3c(c12)CCCC3 | 2.2* | 2 | 1.5 | 1 | 3
COc1ccc(C)cc1NC(=O)N1CCCc2ccccc21 | 0.9 | -5 | 1 | 1 | -3
O=c1cc(CN2CC(O)Cc3ccc4ccccc4c32)nc2sccn12 (configuration not stated) | 0.5 | -8 | 0.9 | 1 | 0
Nc1cc(=O)[nH]c(SCc2csc(-c3ccccc3)n2)n1 | 0.9 | -17 | 1 | 1 | -3
Cc1nc(SCCC(C)C)c([N+](=O)[O-])[nH]1 | 1.6 | 9 | 1.6 | 1 | 0
COc1cc(/C=N\NC(=O)c2ccc(=O)[nH]n2)cc(OC)c1OC | 1 | -15 | 1 | 1 | -1
O=C(CN1C(=O)c2ccccc2C1=O)Nc1cccc(S(=O)(=O)Nc2ccccc2Cl)c1 | 0.9 | -1 | 0.9 | 1 | 2
CCOc1ccc(C(=O)CCc2nc3ccccc3s2)cc1 | 0.9 | -11 | 0.9 | 1.1 | -8
CSc1n[nH]c(NC(C)=O)n1 | 1.1 | 50* | 1.1 | 1 | 4
CC[n+]1c(/C=C(/C)SC)sc2ccccc21 | 1.4 | -17 | 1.1 | 1 | -4
C(=N\Nc1ccccc1)/c1ccc(N2CCOCC2)cc1 | 2.2* | -5 | 1.3 | 1 | -3
COc1ccc(-c2[nH]ncc2CN(C)C(C)c2ccncn2)c(F)c1 (configuration not stated) | 1 | 63* | 0.9 | 1.1 | -5
O=C(O)c1cc(-c2cccc([N+](=O)[O-])c2)n[nH]1 | 1 | 41 | 1.1 | 1 | -3
Cc1ccc(N2NC3(CCN(C(N)=O)CC3)NC2=O)cc1 | 2.3* | -9 | 1.6 | 1 | -3
Cn1c(=O)c(C(=O)COC(=O)c2cc(-c3ccco3)nc3ccccc23)c(N)n(CC2CC2)c1=O | 1.4 | -1 | 1.3 | 1 | 0
CC(C)c1ccc(/C=N/Nc2ccc(C(=O)O)cc2)cc1 | 2.5* | -8 | 1.8 | 1 | 1
CN1/C(=C\C=C2/SC(=S)N(CC(=O)O)C2=O)C(C)(C)c2ccccc21 | 0.8 | 52* | 0.8 | 0.5 | 50*
COc1ccc2oc(=O)c(/C(C)=N/Nc3ccccc3)cc2c1 | 2.5* | -8 | 1.9 | 1 | 4
COc1ccc(F)cc1C(=O)C1CCCN(Cc2ccc(Sc3nncn3C)o2)C1 (configuration not stated) | 1 | -12 | 1 | 1.1 | -8
COc1ccc(C(OCC2CO2)c2ccc(OC)cc2)cc1 (configuration not stated) | 1 | 0 | 1.1 | 1 | -4
Cc1nn(-c2ccccc2)c(C)c1/C=N/NC(=O)c1cc(C(C)(C)C)[nH]n1 | 0.9 | -10 | 0.9 | 1 | -4

Assay outcomes deposited in PubChem by Sanford-Burnham Center for Chemical Genomics.
